Here are results for one compound from ChEMBL document CHEMBL4049413, “High-content screen using zebrafish (Danio rerio) embryos identifies a novel kinase activator and inhibitor” (Bioorg Med Chem Lett, 2017).

Activity calls are given as the source filed them. The calls are words filed in the database; no cut-off is given here.

For one data set, the species on record is Homo sapiens. The data set is described as follows: Substrate activity at P-gp in human […] cells assessed as intracellular rhodamine123 accumulation at 50 uM after 2 hrs by fluorescence-based HTS assay. It counts as cell-based. The gist of the method: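 MDA-MB-231 breast cancer cells in 96-well plates were pretreated with compound for 2 h, then intracellular rhodamine 123 accumulation was measured by fluorescence (Ex/Em 485/528). Verapamil at 20 uM served as positive control.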

Data set [1] is filed under the species Danio rerio. Kind of data set: Induction of morphological changes in 30 hrs post fertilized zebra fish embryo assessed as defect in tail musculature by measuring downward c-bend of body axis up to 200 uM by microscopic method. The class given is functional. The essentials:
(§1)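 Embryos staged and placed in 12-well plates in E3 medium with 1% DMSO within 6 hpf, ~30 embryos per well. Continuous exposure from 6–30 hpf at varied concentrations up to 200 uM. For the timing window, 100 uM exposure began at different developmental times and all embryos were scored at 30 hpf. Notochord, somite and tail phenotypes were scored by microscopy.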

The target in data set [2] is Death-associated protein kinase 3 (Homo sapiens) (UniProt O43293). The data set is described as follows: Activation of human DAPK3 using KKLNRTLSFAEPG as substrate in presence of [gamma-33P]-ATP.
Chain of Death-associated protein kinase 3 (Homo sapiens) (O43293 whole entry, looked up): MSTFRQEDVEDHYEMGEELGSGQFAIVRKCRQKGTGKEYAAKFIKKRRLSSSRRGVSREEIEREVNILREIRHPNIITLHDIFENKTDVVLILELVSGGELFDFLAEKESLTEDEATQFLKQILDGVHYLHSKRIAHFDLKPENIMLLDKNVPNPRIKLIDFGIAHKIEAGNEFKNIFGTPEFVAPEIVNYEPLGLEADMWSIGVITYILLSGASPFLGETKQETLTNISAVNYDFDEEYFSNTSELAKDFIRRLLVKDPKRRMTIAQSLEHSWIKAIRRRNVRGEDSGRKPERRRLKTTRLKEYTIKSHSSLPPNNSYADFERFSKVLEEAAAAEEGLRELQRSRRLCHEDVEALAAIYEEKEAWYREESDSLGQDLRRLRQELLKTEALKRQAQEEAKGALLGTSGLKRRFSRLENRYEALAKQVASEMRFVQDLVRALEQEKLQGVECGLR
The species entered for data set [3] is Danio rerio. The data set is described as follows: Induction of morphological changes in 30 to 48 hrs post fertilized zebra fish embryo by microscopic method. It counts as functional.
For data set [4], the species on record is Danio rerio. Kind of data set: Induction of morphological changes in 6 to 14 hrs post fertilized zebra fish embryo assessed as defect in somite development at 100 uM by microscopic method. It counts as functional. The gist of the method: as §1
Data set [5] addresses Serine/threonine-protein kinase pim-2 (Homo sapiens) (UniProt Q9P1W9). Kind of data set: Inhibition of human PIM2 using RSRHSSYPAGT as substrate in presence of [gamma-33P]-ATP.
The species entered for data set [6] is Danio rerio. The data set is described as follows: Induction of morphological changes in 22 hrs post fertilized zebra fish embryo at 100 uM by microscopic method. The class given is functional. The gist of the method:
as §1

Data set [7] is filed under the species Danio rerio. The data set is described as follows: Induction of morphological changes in 30 hrs post fertilized zebra fish embryo assessed as defect in notochord development up to 200 uM by microscopic method. The class given is functional. The gist of the method:
as §1

The species named for data set [8] is Danio rerio. Kind of data set: Induction of morphological changes in 14 hrs post fertilized zebra fish embryo assessed as defect in somite development at 100 uM by microscopic method. The class given is functional. The gist of the method:
as §1

The next data set concerns the target Albumin (Bos taurus, UniProt P02769). Kind of data set: Binding affinity to bovine serum albumin by tryptophan quenching based HTS assay. The class given is ADME. The essentials: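 Bovine serum albumin binding screened in HTS format by quenching of intrinsic BSA tryptophan fluorescence, Ex/Em 280/340 nm; IC50 derived from the quenching response.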
Data set [9] is filed under the species Danio rerio. Kind of data set: Induction of morphological changes in 6 hrs post fertilized zebra fish embryo assessed as defect in notochord development up to 200 uM by microscopic method. The class given is functional. The essentials: as §1
Data set [10] is filed under the species Danio rerio. Kind of data set: Induction of morphological changes in 6 hrs post fertilized zebra fish embryo assessed as defect in tail musculature by measuring downward c-bend of body axis up to 200 uM by microscopic method. It counts as functional. The gist of the method: as §1
In data set [11] the target is Serine/threonine-protein kinase pim-3 (Homo sapiens, UniProt Q86V86). Kind of data set: Inhibition of human PIM3 using RSRHSSYPAGT as substrate in presence of [gamma-33P]-ATP.
For data set [12], the species on record is Danio rerio. Kind of data set: Toxicity in 6 to 30 hrs post fertilized zebra fish embryo assessed as death at 200 uM by microscopic method. As to conditions: zebrafish. The essentials: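 Staged zebrafish embryos placed in 12-well plates in E3 embryo medium within 6 hpf and exposed from 6 to 30 hpf in E3 with 1% DMSO, with or without compound, ~30 embryos per group (at most 30 per well). Wells were inspected under a dissecting microscope, and death was scored as loss of embryonic structure.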

Data set [13] addresses Serine/threonine-protein kinase pim-1 (Homo sapiens) (UniProt P11309). The data set is described as follows: Inhibition of human PIM1 using KKRNRTLTK as substrate in presence of [gamma-33P]-ATP.
The species named for data set [14] is Danio rerio. Kind of data set: Induction of morphological changes in 14 hrs post fertilized zebra fish embryo assessed as defect in notochord development at 100 uM by microscopic method. It counts as functional. The essentials: as §1
Data set [15] concerns the target Death-associated protein kinase 2 (Homo sapiens) (UniProt Q9UIK4). The data set is described as follows: Activation of human DAPK2 using KKLNRTLSFAEPG as substrate in presence of [gamma-33P]-ATP.
Data set [16] is filed under the species Danio rerio. The data set is described as follows: Induction of morphological changes in 6 to 14 hrs post fertilized zebra fish embryo assessed as defect in notochord development at 100 uM by microscopic method. The class given is functional. The essentials:
as §1

The target in data set [17] is Death-associated protein kinase 1 (Homo sapiens, UniProt P53355). Kind of data set: Activation of human DAPK1 using KKLNRTLSFAEPG as substrate in presence of [gamma-33P]-ATP.
Chain of Death-associated protein kinase 1 (P53355 whole entry): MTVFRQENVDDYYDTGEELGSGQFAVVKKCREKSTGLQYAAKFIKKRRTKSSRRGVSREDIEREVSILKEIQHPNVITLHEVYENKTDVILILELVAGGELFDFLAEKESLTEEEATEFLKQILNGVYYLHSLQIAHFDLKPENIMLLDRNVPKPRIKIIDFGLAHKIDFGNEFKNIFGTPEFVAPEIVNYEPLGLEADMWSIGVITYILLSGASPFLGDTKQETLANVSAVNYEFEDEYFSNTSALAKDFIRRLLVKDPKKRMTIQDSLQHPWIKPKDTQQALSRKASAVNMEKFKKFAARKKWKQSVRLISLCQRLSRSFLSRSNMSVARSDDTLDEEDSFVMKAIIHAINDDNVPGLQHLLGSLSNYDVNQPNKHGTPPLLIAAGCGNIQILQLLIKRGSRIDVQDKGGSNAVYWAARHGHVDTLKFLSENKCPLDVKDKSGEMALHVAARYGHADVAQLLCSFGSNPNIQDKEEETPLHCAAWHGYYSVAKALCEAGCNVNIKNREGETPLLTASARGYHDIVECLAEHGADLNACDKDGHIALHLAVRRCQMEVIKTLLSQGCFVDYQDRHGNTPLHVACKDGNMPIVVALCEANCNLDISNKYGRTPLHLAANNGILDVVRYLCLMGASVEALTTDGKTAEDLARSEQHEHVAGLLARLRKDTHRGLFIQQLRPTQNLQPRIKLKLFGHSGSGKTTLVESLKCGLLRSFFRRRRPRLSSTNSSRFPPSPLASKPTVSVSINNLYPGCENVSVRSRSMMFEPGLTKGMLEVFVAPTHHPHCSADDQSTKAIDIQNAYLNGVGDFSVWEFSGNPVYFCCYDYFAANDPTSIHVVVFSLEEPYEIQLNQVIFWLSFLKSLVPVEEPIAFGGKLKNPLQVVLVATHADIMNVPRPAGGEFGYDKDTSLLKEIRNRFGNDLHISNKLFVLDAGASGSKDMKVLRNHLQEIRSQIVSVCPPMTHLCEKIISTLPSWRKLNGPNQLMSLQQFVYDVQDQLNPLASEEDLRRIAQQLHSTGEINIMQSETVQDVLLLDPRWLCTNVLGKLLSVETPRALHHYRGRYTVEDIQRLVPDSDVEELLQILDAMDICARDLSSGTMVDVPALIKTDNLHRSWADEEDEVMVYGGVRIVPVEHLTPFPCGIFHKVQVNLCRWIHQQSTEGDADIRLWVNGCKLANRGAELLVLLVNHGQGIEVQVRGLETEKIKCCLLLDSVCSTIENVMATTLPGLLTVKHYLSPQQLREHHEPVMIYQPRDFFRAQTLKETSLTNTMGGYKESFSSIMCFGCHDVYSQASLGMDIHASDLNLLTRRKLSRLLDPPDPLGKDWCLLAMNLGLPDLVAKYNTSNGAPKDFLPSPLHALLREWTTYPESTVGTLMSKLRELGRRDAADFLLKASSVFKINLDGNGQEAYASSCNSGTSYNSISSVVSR

Chain of Serine/threonine-protein kinase pim-2 (Homo sapiens) (Q9P1W9 whole entry, looked up): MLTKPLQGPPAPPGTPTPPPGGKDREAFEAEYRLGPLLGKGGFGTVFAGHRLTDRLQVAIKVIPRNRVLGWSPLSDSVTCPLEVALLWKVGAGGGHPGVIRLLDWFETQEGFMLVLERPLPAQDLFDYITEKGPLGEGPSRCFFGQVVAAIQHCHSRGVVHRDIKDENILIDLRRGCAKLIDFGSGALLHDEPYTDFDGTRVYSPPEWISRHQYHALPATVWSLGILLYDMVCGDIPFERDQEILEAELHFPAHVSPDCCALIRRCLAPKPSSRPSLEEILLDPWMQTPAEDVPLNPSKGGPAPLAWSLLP
Chain of Death-associated protein kinase 2 (Homo sapiens) (Q9UIK4 whole entry, looked up): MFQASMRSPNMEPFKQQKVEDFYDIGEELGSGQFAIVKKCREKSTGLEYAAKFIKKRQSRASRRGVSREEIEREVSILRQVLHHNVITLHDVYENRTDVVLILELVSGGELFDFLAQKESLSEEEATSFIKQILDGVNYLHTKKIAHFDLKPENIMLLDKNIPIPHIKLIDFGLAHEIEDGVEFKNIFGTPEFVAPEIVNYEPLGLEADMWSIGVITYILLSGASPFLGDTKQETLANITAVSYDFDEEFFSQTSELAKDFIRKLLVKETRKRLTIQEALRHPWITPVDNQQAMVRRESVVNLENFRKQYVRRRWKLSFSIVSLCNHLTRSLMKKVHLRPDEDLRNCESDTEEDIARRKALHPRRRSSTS
Chain of Albumin (P02769 whole entry): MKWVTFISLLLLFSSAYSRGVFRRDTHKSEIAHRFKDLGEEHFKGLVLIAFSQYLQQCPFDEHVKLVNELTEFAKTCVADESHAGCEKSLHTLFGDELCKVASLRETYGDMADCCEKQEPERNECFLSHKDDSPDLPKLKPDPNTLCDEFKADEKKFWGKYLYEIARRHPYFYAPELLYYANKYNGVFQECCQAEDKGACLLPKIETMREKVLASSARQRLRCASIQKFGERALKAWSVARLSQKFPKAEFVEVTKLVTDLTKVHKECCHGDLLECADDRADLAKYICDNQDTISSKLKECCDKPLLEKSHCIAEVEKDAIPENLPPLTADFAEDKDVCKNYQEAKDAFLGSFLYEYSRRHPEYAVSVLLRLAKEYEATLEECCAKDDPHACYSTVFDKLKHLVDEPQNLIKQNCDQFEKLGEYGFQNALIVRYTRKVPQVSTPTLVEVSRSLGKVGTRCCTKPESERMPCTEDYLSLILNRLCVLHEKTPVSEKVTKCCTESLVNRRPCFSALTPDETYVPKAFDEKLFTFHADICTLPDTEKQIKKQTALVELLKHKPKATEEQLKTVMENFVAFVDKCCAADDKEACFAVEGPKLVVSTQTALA
Chain of Serine/threonine-protein kinase pim-1 (Homo sapiens) (P11309 whole entry, looked up): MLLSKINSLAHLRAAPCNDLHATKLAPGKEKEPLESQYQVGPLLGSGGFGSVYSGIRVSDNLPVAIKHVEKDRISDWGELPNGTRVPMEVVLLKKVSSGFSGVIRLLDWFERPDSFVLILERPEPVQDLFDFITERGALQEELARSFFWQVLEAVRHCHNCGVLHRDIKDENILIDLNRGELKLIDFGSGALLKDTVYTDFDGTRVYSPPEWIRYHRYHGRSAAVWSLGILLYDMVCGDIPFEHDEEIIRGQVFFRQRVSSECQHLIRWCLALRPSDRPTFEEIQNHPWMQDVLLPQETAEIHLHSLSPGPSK

Take `O=C(COc1cccc2ccccc12)Nc1cccc(C(=O)O)c1`: the result (in the data set filed under Homo sapiens; in the data set filed under Danio rerio [1]; in [2]; in the data set listed under Danio rerio [3]; in the data set listed under Danio rerio [6]; in the data set listed under Danio rerio [7]) was inactive. The outcome (in the data set filed under Danio rerio [8]; in the data set filed under Danio rerio [14]; in data set [15]) was inactive. The outcome in the data set listed under Danio rerio [4], in the data set filed under Danio rerio [9], in the data set listed under Danio rerio [10] and in the data set listed under Danio rerio [16] was Active. In addition, the inhibition entry in data set [5] and in [13] was “inactive” in each case. Besides, the IC50 at Albumin stood at 23.3 µM; in data set [11], 4.08 µM. Further, the Activity result in the data set filed under Danio rerio [12] was “Toxic”. In data set [17], the concentration for a half-maximal effect (EC50) was found to be 39.5 µM.
